Molecules are shown by their SMILES.

Test [1] concerns the target Phosphatidylinositol 4,5-bisphosphate 3-kinase catalytic subunit alpha isoform (Homo sapiens) (UniProt P42336). Nature of the test: Inhibition of PI3K-alpha (unknown origin) using l-alpha-phosphatidylinositol as substrate at 10 uM after 60 mins by luminescence assay.
The next test relates to PC-3. Nature of the test: Selectivity ratio of BMCL-200908069-1 IC50 to compound IC50 for human PC3 cells. The format is functional.
Test [2] concerns the target T1, Serine/threonine-protein kinase mTOR (Homo sapiens, UniProt P42345). Nature of the test: Inhibition of mTOR kinase (unknown origin) after 1 hr by TR-FRET assay.
For test [3], the target named is T1, Serine/threonine-protein kinase mTOR. Nature of the test: Selectivity ratio of BMCL-200908069-1 IC50 to compound IC50 for mTOR kinase (unknown origin).
Test [4] in a line: Selectivity ratio of BMCL-200908069-1 IC50 to compound IC50 for human H460 cells. The class given is functional.
Test [5] can be described thus: Cytotoxicity against human PC3 cells after 72 hrs by MTT assay. The format is functional, cell-based. Particulars: PC-3, 72 h. The essentials: (§1)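 Cells grown in MEM with 10% FBS; ~4 × 10³ cells/well plated and held 24 h at 37 °C, 5% CO2. Compounds added at indicated final concentrations for 72 h. MTT added, 4 h at 37 °C; formazan dissolved in DMSO, absorbance read at 492 nm against 630 nm reference. Tested three times per cell line; inhibition rates or IC50 averaged from two determinations.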

Test [6] is described as follows: Cytotoxicity against human H460 cells after 72 hrs by MTT assay. The class given is functional, cell-based. Particulars: NCI-H460, 72 h. The essentials: as §1

Chain of Phosphatidylinositol 4,5-bisphosphate 3-kinase catalytic subunit alpha isoform (Homo sapiens) (P42336 whole entry, canonical isoform): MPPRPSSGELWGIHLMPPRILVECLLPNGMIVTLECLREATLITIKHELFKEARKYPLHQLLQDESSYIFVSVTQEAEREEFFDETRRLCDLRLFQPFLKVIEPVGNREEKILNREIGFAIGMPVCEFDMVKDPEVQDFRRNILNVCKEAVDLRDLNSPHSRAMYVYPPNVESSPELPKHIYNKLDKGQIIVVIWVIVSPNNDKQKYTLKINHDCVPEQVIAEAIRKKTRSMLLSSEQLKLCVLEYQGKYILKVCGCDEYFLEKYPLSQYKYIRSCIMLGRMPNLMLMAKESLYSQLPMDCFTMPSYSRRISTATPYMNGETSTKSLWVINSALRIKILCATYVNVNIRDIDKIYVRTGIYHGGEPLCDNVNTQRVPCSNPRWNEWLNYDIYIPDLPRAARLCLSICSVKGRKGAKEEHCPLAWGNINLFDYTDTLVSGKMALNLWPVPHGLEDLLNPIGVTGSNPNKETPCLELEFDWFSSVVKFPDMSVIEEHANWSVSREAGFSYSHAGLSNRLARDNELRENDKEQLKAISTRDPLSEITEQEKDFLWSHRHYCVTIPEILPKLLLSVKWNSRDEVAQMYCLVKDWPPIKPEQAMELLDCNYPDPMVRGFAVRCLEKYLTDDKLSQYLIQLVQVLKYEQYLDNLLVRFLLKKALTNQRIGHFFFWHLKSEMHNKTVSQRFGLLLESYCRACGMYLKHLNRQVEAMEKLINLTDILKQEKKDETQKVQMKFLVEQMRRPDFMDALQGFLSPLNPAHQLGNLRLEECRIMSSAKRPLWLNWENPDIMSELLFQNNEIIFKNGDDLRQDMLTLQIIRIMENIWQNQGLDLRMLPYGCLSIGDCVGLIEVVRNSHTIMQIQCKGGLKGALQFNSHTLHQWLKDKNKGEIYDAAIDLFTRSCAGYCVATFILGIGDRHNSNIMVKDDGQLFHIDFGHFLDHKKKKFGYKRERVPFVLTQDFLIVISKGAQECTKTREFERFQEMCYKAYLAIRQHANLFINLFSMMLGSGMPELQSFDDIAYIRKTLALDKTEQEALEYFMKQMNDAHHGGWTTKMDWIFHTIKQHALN

Turning to `COc1cc(/C=N/Nc2nc3c(c(N4CCOCC4)n2)CSCC3)cc(OC)c1O`, the inhibition in test [1] was 12%. The results for the Ratio IC50 (in the test on PC-3; in test [3]; in test [4]) were 1.37, 1.71 and 1.28, respectively. The IC50 worked out at 0.8 µM in test [2], 11.9 µM in test [5] and 7.43 µM in test [6].
`COc1cc(/C=N/Nc2nc3c(c(N4CCOCC4)n2)CS(=O)(=O)CC3)cc(OC)c1O` displayed an inhibition in test [1] of 6.2%. The concentration for half-maximal inhibition (IC50) in test [2] is 2.2 µM; in test [5], > 20 µM.
As to `Oc1c(Br)cc(/C=N/Nc2nc3c(c(N4CCOCC4)n2)CSCC3)cc1Br`, the inhibition in test [1] is 21.6%. Moreover, the IC50 was 2.67 µM in test [2] and > 20 µM in test [5].
Regarding `O=S1(=O)CCc2nc(N/N=C/c3cc(Br)c(O)c(Br)c3)nc(N3CCOCC3)c2C1`, the inhibition in test [1] came out at 24.9%. Also, the IC50 in test [2] was 6.93 µM; in test [5], > 20 µM.
Molecule `Oc1ccc(/C=N/Nc2nc3c(c(N4CCOCC4)n2)CSCC3)cc1Br` displayed an inhibition in test [1] of 18.8%. Also, the IC50 in test [2] was 1.94 µM; in test [5], 14.4 µM; in test [6], 10.8 µM.
For `COc1cc(/C=N/Nc2nc(N3CCOCC3)nc(N3CCOCC3)n2)cc(OC)c1O`, the half-maximal inhibitory concentration (IC50) turned out to be 1.37 µM in test [2], 16.3 µM in test [5] and 9.52 µM in test [6].

Values taken from ChEMBL document CHEMBL3352220, “Design, synthesis, anticancer activity and docking studies of novel 4-morpholino-7,8-dihydro-5H-thiopyrano[4,3-d]pyrimidine derivatives as mTOR inhibitors” (Bioorg Med Chem, 2014).
